Laboratory results: ChEMBL document CHEMBL1127545, “Synthesis, oral bioavailability determination, and in vitro evaluation of prodrugs of the antiviral agent 9-[2-(phosphonomethoxy)ethyl]adenine (PMEA)” (J Med Chem, 1994)
pIC50: −log10 of the molar value.

Tests used:
[1] = Bioavailability in rat of PMEA prodrug; type: ADME, organism-based; conditions: in vivo
Procedure, shortened: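 Male rats fasted 12-18 h, three per route. Reference: parent phosphonate iv bolus 30 mg/kg in normal saline via tail vein. Oral: parent at 30 mg/kg in 5% DMSO/water by gastric intubation; prodrugs as 5% DMSO/water solutions at 24-43 mg/kg PMEA equivalents. Urine collected 0-24 and 24-48 h in metabolism cages. PMEA measured by reversed-phase HPLC with fluorometric detection. Bioavailability = dose-normalized 0-48 h urinary PMEA, oral vs iv.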

[2] = system: Vero; assay: Concentration that reduced plaque formation by 50% was measured in HSV-2 infected vero cells in vitro; type: functional, cell-based; conditions: Chlorocebus sabaeus
Procedure, shortened: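 Plaque reduction assay against HSV-2 strain G in infected Vero cells. IC50 taken as the concentration giving 50% reduction in plaque formation.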

[3] = Oral bioavailability of compound in monkey; type: ADME, organism-based; conditions: simiiformes, in vivo, read-out: Bioavailabiility
[4] = Oral bioavailability of compound in rat; type: ADME, organism-based; conditions: in vivo, read-out: Bioavailabiility
Procedure, shortened: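 Fasted (12-18 h) male rats, three per route. Prodrugs were given by gastric intubation in 5% DMSO/water at 24-43 mg/kg PMEA equivalents. The reference was PMEA 30 mg/kg as an iv tail-vein bolus in saline. Urine was collected 0-24 and 24-48 h in metabolism cages and PMEA quantified by reversed-phase HPLC with fluorometric detection. Bioavailability is dose-normalized 0-48 h urinary PMEA, oral versus iv.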

SMILES | F [1] [%] | further results
CC(C)CCOP(=O)(COCCn1cnc2c(N)ncnc21)OCCC(C)C | 0.5 | –
COP(=O)(COCCn1cnc2c(N)ncnc21)OC | 0 | –
CC1(C)CNP(=O)(COCCn2cnc3c(N)ncnc32)NC1 | 5.8 | –
Nc1ncnc2c1ncn2CCOCP(=O)(O)OCc1ccc([N+](=O)[O-])cc1 | 1.9 | –
CCN(CC)P(=O)(COCCn1cnc2c(N)ncnc21)N(CC)CC | 7.2 | –
CCC(=O)OCOP(=O)(COCCn1cnc2c(N)ncnc21)OCOC(=O)CC | – | pIC50 [2]: 6.40
CC(C)(C)C(=O)OCOP(=O)(COCCn1cnc2c(N)ncnc21)OCOC(=O)C(C)(C)C [ADEFOVIR DIPIVOXIL] | 17.3 | pIC50 [2]: 6.22
Nc1ncnc2c1ncn2CCOCP(=O)(O)Oc1ccccc1 | 14 | pIC50 [2]: 4.02
Nc1ncnc2c1ncn2CCOCP(=O)(O)O [ADEFOVIR] | 7.8 | bioavailability [3]: < 1%; pIC50 [2]: 3.92; bioavailability [4]: 11%
Nc1ncnc2c1ncn2CCOCP(=O)(Oc1ccccc1)Oc1ccccc1 | 11.1 | pIC50 [2]: 4.11
CCOP(=O)(COCCn1cnc2c(N)ncnc21)OCOC(=O)C(C)(C)C (stereo not given) | 34.9 | –
CCN(CC)C(=O)COP(=O)(O)COCCn1cnc2c(N)ncnc21 | 3.5 | –
CC(C)C(=O)OCOP(=O)(COCCn1cnc2c(N)ncnc21)OCOC(=O)C(C)C | – | pIC50 [2]: > 6.70
CC(C)OP(=O)(COCCn1cnc2c(N)ncnc21)OC(C)C | 44.4 | –

Second part, led by results:

F [1] [%] | SMILES | further results
0.7 | Nc1ncnc2c1ncn2CCOCP1(=O)OCCCO1 | –
0 | CC(C)COP(=O)(COCCn1cnc2c(N)ncnc21)OCC(C)C | –
10.6 | Nc1ncnc2c1ncn2CCOCP(=O)(OCC(Cl)(Cl)Cl)OCC(Cl)(Cl)Cl | –
0.8 | CCCCCCCCOP(=O)(O)COCCn1cnc2c(N)ncnc21 | –
42 | CCOP(=O)(COCCn1cnc2c(N)ncnc21)OCC | pIC50 [2]: < 3.52
2.2 | CCN(CC)C(=O)COP(=O)(COCCn1cnc2c(N)ncnc21)OCOC(=O)C(C)(C)C (stereo not given) | –
0 | CCOP(=O)(O)COCCn1cnc2c(N)ncnc21 | pIC50 [2]: < 3.52
3.5 | Nc1ncnc2c1ncn2CCOCP(=O)(O)OCC(F)(F)CO | –
0 | CC1(C)COP(=O)(COCCn2cnc3c(N)ncnc32)OC1 | –
1.4 | COP(=O)(O)COCCn1cnc2c(N)ncnc21 | –
6.5 | CC(C)(C)C(=O)OCOP(=O)(O)COCCn1cnc2c(N)ncnc21 | pIC50 [2]: 4.66
0 | CC(C)(CO)COP(=O)(O)COCCn1cnc2c(N)ncnc21 | –
10.6 | CC(C)(CN)CNP(=O)(O)COCCn1cnc2c(N)ncnc21 | –
1.7 | Nc1ncnc2c1ncn2CCOCP(=O)(OCc1ccc([N+](=O)[O-])cc1)OCc1ccc([N+](=O)[O-])cc1 | –
5 | CC(C)OP(=O)(O)COCCn1cnc2c(N)ncnc21 | –
5.8 | CC(=O)OCC(=O)COC(C)=O | –
2.5 | Nc1ncnc2c1ncn2CCOCP(=O)(O)OCC(Cl)(Cl)Cl | –
